Converted amounts (≈) assume the structure as drawn. Some results are limits rather than exact numbers.

Our source for the IC50 and MIC values is ChEMBL document CHEMBL1139409, “Pestalachlorides A-C, antifungal metabolites from the plant endophytic fungus Pestalotiopsis adusta” (Bioorg Med Chem, 2008).

What all share (format): functional, organism-based
In one experiment the test system is Verticillium albo-atrum. The experiment in a line: Antifungal activity against Verticillium albo-atrum by Almar blue assay. Put shortly:
(§1)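 Plant pathogen strains from CGMCC, maintained on potato dextrose agar; inocula from broth cultures grown 25 °C for 48 h, final suspension 1 × 10^4 hyphae/mL. Samples from 10 mg/mL DMSO stock, serially diluted, in triplicate, with alamar blue indicator; incubated 28 °C for 48 h, fluorescence read at Ex/Em 544/590 nm. Inhibition rate plotted against concentration to give IC50 and MIC; NCCLS-based method.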

The next experiment relates to Fusarium graminearum. The experiment in a line: Antifungal activity against Gibberella zeae by Almar blue assay. Put shortly:
as §1

Another experiment concerns Fusarium culmorum. The experiment in a line: Antifungal activity against Fusarium culmorum by Almar blue assay. The method, boiled down:
as §1

As usually defined, the IC50 is the concentration that inhibits the measured activity by half. Lower therefore signals greater potency in that assay. In general, MIC refers to the lowest concentration found to suppress growth. Read a low MIC as a more susceptible organism. For the molecule `COc1c(Cl)c(C)c(Cl)c(O)c1C1NC(=O)c2c(O)cc(O)c(CC=C(C)C)c21` (racemic) [PESTALACHLORIDE A], the half-maximal inhibitory concentration (IC50) in the experiment with Verticillium albo-atrum worked out at 58.3 µM; in the experiment on Fusarium graminearum it was 54.4 µM; in the experiment with Fusarium culmorum, 0.89 µM. In addition, the results for the minimum inhibitory concentration (MIC) against Verticillium albo-atrum, in the experiment with Fusarium graminearum and against Fusarium culmorum were 114 µM (≈ 50.1 µg/mL), 114 µM (≈ 50.1 µg/mL) and 7.2 µM (≈ 3.16 µg/mL), respectively.
Regarding `COc1c(Cl)c(C)c(Cl)c2c1[C@H]1c3c(C=O)c(O)cc(O)c3C[C@@H]1C(C)(C)O2` (racemic) [PESTALACHLORIDE C], the IC50 in the experiment on Verticillium albo-atrum, in the experiment with Fusarium graminearum and in the experiment with Fusarium culmorum was above 118 µM each time. The MIC against Verticillium albo-atrum, in the experiment with Fusarium graminearum and in the experiment with Fusarium culmorum was above 237 µM each time.
`CC(C)=CCc1c(O)cc(O)c2c1C(=O)c1c(O)c(Cl)c(C)c(Cl)c1OC2` [PESTALACHLORIDE B]: the results for the concentration for half-maximal inhibition (IC50) with Verticillium albo-atrum, in the experiment on Fusarium graminearum and in the experiment on Fusarium culmorum were 7.9 µM, 1.1 µM and 4.7 µM, respectively. The MIC was 12.2 µM (≈ 4.99 µg/mL) in the experiment with Verticillium albo-atrum, 12.2 µM (≈ 4.99 µg/mL) against Fusarium graminearum and 49 µM (≈ 20.1 µg/mL) with Fusarium culmorum.
